# Hits are enriched below; roughly 2.2% of the tested compounds scored in any of these assays.
# SIAE inh – human SIAE inhibitors, primary screen, biochemical, fluorescence polarization, FP-Rh probe, 1536-well HTS | Sialate O-acetylesterase (Homo sapiens), Q9HAT2 | SIAE FP-Rh probe binding | inhibition, % at 9.66 µM | hit rate 0.69% among 370,000 | AID 1053197, 2014;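 active means inhibition above a cutoff: mean of compounds within the control limits plus 3 SD of those, cut at about 17% in these data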
# TDP2 inh – human TDP2 enzyme inhibitors, primary screen, biochemical, epi absorbance, recombinant enzyme; Tyrosyl-DNA phosphodiesterase 2 (Homo sapiens), O95551; T5PNP hydrolysis, p-nitrophenol absorbance 415 nm; inhibition, % at 12.8 µM; hit rate 0.34% among 370,000; AID 720702, 2013;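 active means inhibition above the mean of all tested compounds plus 3 SD, set per campaign, cut at about 25% in these data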
#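 System: recombinant human TDP2 / Amount: 120 nM TDP2 per well / Also added: 5 mM T5PNP chromogenic substrate / Doses: 12.8 µM single point, 1% DMSO / Incubation: 2 h at 37 °C / Detection: p-Nitrophenol epi absorbance / Evaluation: % inhibition relative to enzyme-containing and enzyme-free wells / Repeats: singlicate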
# TCR-CD3 inh – inhibitors of human TCR-CD3 interaction, primary screen, biochemical, fluorescence, TAMRA-labeled TCR probe. inhibition, % at 9.4 µM. hit rate 0.37% among 360,000. AID 651800, 2012; in the data active means inhibition above about 19%;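 further: recombinant mutant TCR 2C K166C tagged with TAMRA read by polarization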
# HTRA1 inhibitor – HTRA1 serine protease inhibitors, primary screen, biochemical, fluorescence polarization, HTS; hit rate 0.5% among 340,000; recombinant HTRA1, FP-rhodamine activity-based probe; Q92743; AID 504803, 2011; inhibition, % at 5.96 µM; in the data active means inhibition above about 36%
# LEDGF integ inh – blockers of LEDGF/p75-dependent integrase strand transfer – biochemical, TR-FRET, high throughput, primary screen. HIV-1 integrase (with human LEDGF/p75). TR-FRET IN-LEDGF/p75 DNA integration, Eu/Cy5. inhibition, % at 3.7 µM. hit rate 0.64% among 370,000. AID 743269, 2014;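 active means inhibition above the screen-wide mean plus 3 SD, cut at about 13% in these data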;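 further: signal is the Cy5 over europium emission ratio at 671 and 618 nm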
# ABHD4 inh – ABHD4 inhibitors, primary screen, biochemical, fluorescence polarization, mouse; (Lyso)-N-acylphosphatidylethanolamine lipase (Mus musculus), Q8VD66; purified mABHD4, FP-Rh probe fluorescence polarization; inhibition, % at 8.92 µM; hit rate 0.54% among 370,000; AID 720543, 2013;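 active means inhibition exceeding the mean over every tested compound plus 3 SD, cut at about 30% in these data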
# Target sequence (Q8VD66 whole entry, looked up): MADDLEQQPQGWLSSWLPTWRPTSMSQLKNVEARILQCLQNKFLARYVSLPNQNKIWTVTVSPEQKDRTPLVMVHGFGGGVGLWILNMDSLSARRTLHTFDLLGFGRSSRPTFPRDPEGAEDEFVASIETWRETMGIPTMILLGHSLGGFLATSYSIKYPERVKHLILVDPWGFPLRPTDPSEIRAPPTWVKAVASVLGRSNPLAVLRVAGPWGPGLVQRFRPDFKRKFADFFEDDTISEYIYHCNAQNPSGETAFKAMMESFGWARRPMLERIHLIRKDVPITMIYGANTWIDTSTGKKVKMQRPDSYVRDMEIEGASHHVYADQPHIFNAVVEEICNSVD
#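 system = mouse ABHD4 enzyme, wild type | medium = HEPES pH 7.0, NaCl, Pluronic buffer | also added = FP-Rh probe | incubation = Enzyme–compound pre-incubation 45 min, then probe 60 min, both 25 °C | technique = fluorescence polarization, excitation 525 nm, emission 598 nm, BODIPY TMR filters | controls = S159A mutant high control, sample median low control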
# SIAE inh conf – human SIAE inhibitors, retest, confirmation, biochemical, fluorescence polarization, FP-Rh probe, triplicate; shares compounds with SIAE inh; SIAE FP-Rh activity-based probe; inhibition, % at 9.66 µM; hit rate 13% among 2,300;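 active means mean inhibition of the replicates above the hit cutoff set in the primary screen, cut at about 17% in these data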;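 further: inhibitors lower polarization as more probe stays unbound to SIAE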
# Numbers stand for hits; . = inactive; / = not tested or not shown.
SMILES,SIAE inh,TDP2 inh,TCR-CD3 inh,HTRA1 inhibitor,LEDGF integ inh,ABHD4 inh,SIAE inh conf
COc1ccc(-n2c(=O)c3c4c(sc3n(CC(=O)Nc3cc(C)[nH]n3)c2=O)CCC4)c(OC)c1,.,.,.,.,.,.,/
Cc1ccc(N/N=C(\C#N)C(N)=S)c(C)c1,54,.,.,.,.,.,.
O=C1CCCC(O)=C1N=Nc1cccc(C(=O)O)c1,21.1,.,.,.,.,.,.
Cc1ccc(NC(=S)NC2CC3CCCC(C2)N3Cc2ccco2)cc1 (configuration not stated),26,.,.,.,.,.,.
CC(C)(C)N(NC(=O)Nc1ccc(Cl)cc1)C(=O)c1ccccc1,17.3,.,.,.,.,.,.
O=C(Nc1ccc(F)cc1)N1CCCCCC1,18,.,.,.,.,.,.
Cc1occc1C(=O)NNC(=S)Nc1cccc([N+](=O)[O-])c1,21.8,.,.,.,.,.,.
N#Cc1ccccc1NCC(=O)N1CCN(S(=O)(=O)c2ccccc2)CC1,17,.,.,.,.,.,.
CCOc1cc(/C=N/Nc2nc(-c3cccc(S(=O)(=O)N4CCCC4)c3)cs2)ccc1O,21,.,.,.,.,.,.
COc1ccc2nc(C(c3ccc(C)cc3)n3c(-c4ccccc4Br)nc4ccccc43)[nH]c2c1 (configuration not stated),27.3,.,.,/,.,.,.
O=S(=O)(Nc1nccs1)c1ccc(Cl)cc1,19,.,.,.,.,.,.
CCCC1=[N+](CC(=O)c2ccccc2)CCn2cccc21,.,.,.,.,.,.,/
O=C(c1ccccc1N1CCOCC1)N1CCCC(Nc2ccc(F)cc2)C1 (configuration not stated),.,.,.,.,.,.,/
Cc1cccc(C)c1NC(=S)N(CCN1CCCCCC1)Cc1ccco1,17.9,.,.,.,.,.,.
COC(=O)[C@]12C[C@H](CC(=O)NCc3ccccc3)C(=O)N(Cc3cccc4ccccc34)C1=C[C@H](C(C)C)O[C@@H]2C1CC1,.,.,/,/,.,.,/
c1cc(CNc2ccc3c(c2)OCO3)ccn1,19,.,.,.,.,.,.
O=C(NCCO)[C@H](Cc1ccccc1)NC1(C(=O)NCCN2CCOCC2)CCCCC1,.,.,/,/,.,.,/
CN1C2CCC1/C(=C\c1ccc(F)cc1)C(=O)/C2=C/c1ccc(F)cc1,.,.,.,.,.,.,/
COc1cc(CNc2ccc3[nH]c(=O)[nH]c3c2)ccc1OCc1ccc(F)cc1Cl,.,.,.,.,.,.,/
COc1ccccc1NC(=O)Cc1coc2cc(C)ccc12,.,.,.,.,.,.,/
CC(=O)c1ccc(N2Cc3ccccc3/C2=N\C(=O)Nc2ccccc2)cc1,26.0,.,.,.,.,.,.
CC(=O)OCCNc1cc(SCc2ccco2)c2nonc2c1[N+](=O)[O-],/,/,/,.,/,/,/
CCC(C)c1ccccc1N=Cc1ccc2c(c1)OCO2 (configuration not stated),.,.,.,.,.,.,/
CCn1c2ccccc2c2cc(NC(=O)c3ccccc3[N+](=O)[O-])ccc21,21,.,.,.,.,.,.
C=CCNC(=S)N/N=C(\C)c1cccc(OC)c1,.,.,.,.,.,.,/
SMILES,SIAE inh,TDP2 inh,TCR-CD3 inh,HTRA1 inhibitor,LEDGF integ inh,ABHD4 inh,SIAE inh conf
CCCNC(=O)C(Cc1ccc(F)cc1)NC(=O)c1ccc(C#N)cc1 (configuration not stated),20,.,.,.,.,.,.
Nn1c(SCC(=O)N2CCCC2)nnc1-c1cccs1,17.4,.,.,.,.,.,.
COc1ccc(N2CCN(C(=O)c3cccc(S(=O)(=O)N4CCCc5ccccc54)c3)CC2)cc1,.,.,.,.,.,.,/
CCC(C)N(C(=O)CSc1nnc(-c2cc(OC)c(OC)c(OC)c2)o1)C(C)CC (configuration not stated),.,.,/,/,.,.,/
CC(=O)c1c(C)[nH]c(C(=O)NCc2ccccc2)c1C,26,.,.,.,.,.,.
CN(CC(=O)Nc1c(Cl)cccc1Cl)C(=O)c1ccccc1Cc1ccccc1,.,.,.,.,.,.,/
COc1cc(O)c(C(C)=O)cc1OC,.,.,.,.,.,.,/
CN(C)c1cccc2c1C(=O)c1ccccc1C2=O,.,.,.,.,.,.,/
COc1ccc(C(=O)N[C@H]2CC[C@@]34CCCN3C(=O)CCC[C@H]4[C@H]2C)cc1,.,.,/,/,.,.,/
CCOC(=O)C(O)(C1C(=O)CC(C)(C)CC1=O)C(F)(F)F (configuration not stated),33,.,.,.,.,.,19
COc1ccccc1OCC(=O)Nc1ccc(NC(=O)COc2ccccc2OC)cc1,.,.,.,.,.,.,/
COc1ccc(N(C)S(=O)(=O)c2cccc(C(=O)OC(C(=O)Nc3cc(C)cc(C)c3)c3ccccc3)c2)cc1 (configuration not stated),.,.,.,.,.,.,/
CCN=C1NC(c2cccc(F)c2)C(C(=O)OC)=C(C)N1Cc1ccccc1C(F)(F)F (configuration not stated),.,.,.,/,.,.,/
Nc1nonc1N/N=C/c1c(O)ccc2ccccc12,18,.,.,.,.,.,.
NC(Cc1ccc(O)cc1)C(=O)NN=Cc1ccccc1Cl (configuration not stated),.,.,.,/,.,.,/
COC(=O)Nc1ncc(CN2CCc3ccccc3C2)s1,78.4,.,.,.,.,.,.
COCCNC(=O)c1cccc(OC2CCN(Cc3ccc(C(=O)OC)cc3)CC2)c1,50.6,.,.,.,.,.,.
COc1ccccc1OCC(=O)Nc1ccc(C(N)=O)cc1,18.1,.,.,.,.,.,.
O=C(CCC(=O)N(CC(=O)NC1CCCC1)c1ccc(F)cc1)Nc1nccs1,.,.,.,.,.,.,/
O=C(CN1C(=O)NC2(CCCc3ccccc32)C1=O)Nc1cccc(S(=O)(=O)N2CCCCC2)c1 (configuration not stated),.,.,.,.,.,.,/
Cc1c(C(=O)Nc2ccc3c(c2)CCC3)cccc1[N+](=O)[O-],18,.,.,.,.,.,.
CCN(CC)CCNc1nc2c(c(=O)[nH]c(=O)n2C)n1CCCc1ccccc1,19,.,.,.,.,.,.
O=C(C1CC1)N1CCN(c2ccc(O)cc2)CC1,19,.,.,.,.,.,.
